Source: ChEMBL document CHEMBL5257036, “Benzophenone-nucleoside derivatives as telomerase inhibitors: Design, synthesis and anticancer evaluation in vitro and in vivo” (Eur J Med Chem, 2016)
pIC50: −log10 of the molar value. Active and inactive are the calls of the source. No cut-off for these calls is given here.

Tests used:
[1] = target: T1, Telomerase reverse transcriptase (Homo sapiens, UniProt O14746); assay: Inhibition of telomerase activity in human SGC-7901 cells incubated for 24 hrs by TRAP-PCR-ELISA assay; type: cell-based
Method in brief: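 Extract was mixed with TRAP reaction mix, incubated 25 °C for 30 min, then 35 PCR cycles (94/50/72 °C). Products detected by anti-DIG-peroxidase ELISA at 490 nm; mean ± SD.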

SMMC-7721 = assay: Antiproliferative activity against human SMMC-7721 cells measured after 48 hrs by MTT assay; type: functional, cell-based; conditions: SMMC-7721, 48 h
Method in brief: (§1)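 Cells grown to log phase in RPMI 1640 with 10% FBS, seeded at 3 × 10⁴ cells/mL, and preincubated 24 h at 37 °C, 5% CO₂. Compounds were added at pre-set concentrations to 6 wells each, with doxorubicin as reference, and exposed for 48 h. MTT was then added and absorbance read at 570 nm.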

HeLa = assay: Antiproliferative activity against human HeLa cells measured after 48 hrs by MTT assay; type: functional, cell-based; method in brief: as §1
HepG2 [2] = assay: Antiproliferative activity against human HepG2 cells measured after 48 hrs by MTT assay; type: functional, cell-based; conditions: HepG2, 48 h; method in brief: as §1
SGC-7901 [3] = assay: Antiproliferative activity against human SGC-7901 cells measured after 48 hrs by MTT assay; type: functional, cell-based; conditions: SGC-7901, 48 h; method in brief: as §1
[4] = target: T1, Telomerase reverse transcriptase; assay: Inhibition of telomerase activity in human SGC-7901 cells at 0.082 to 60 ug/mL incubated for 24 hrs by TRAP-PCR-ELISA assay; conditions: dose 0.082-60 ug/mL
SGC-7901 [5] = assay: Induction of apoptosis in human SGC-7901 cells assessed as early apoptotic cells at 2 uM incubated for 48 hrs by Annexin V-FITC/propidium iodide staining based flow cytometry (reference value: 2.12%); type: functional
Method in brief: (§2)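 SGC-7901 cells treated 48 h at three concentrations; untreated cells served as control. Harvested cells were suspended in annexin-binding buffer (1 × 10⁶ cells/mL), incubated with annexin V-FITC for 15 min, then PI for 5 min at 4 °C in the dark, and analysed immediately by flow cytometry. Quadrants scored necrotic/late apoptotic, early apoptotic and normal cells. At least 3 runs.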

CCRF S-180 [6] = assay: Antitumor activity against mouse S180 cells allografted in Kunming mouse assessed as tumor growth inhibition at 60 mg/kg, po administered once daily for consecutive 10 days; type: functional; conditions: CCRF S-180, 240 h, time 10 day, read-out: TGI
Method in brief: (§3)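 Kunming mice (SPF, male or female, 20 ± 2 g) inoculated subcutaneously in the right front armpit with seven-day-old ascites (0.2 mL, 2 × 10⁶ cells). After 24 h, randomized into groups of 10 and weighed. Dosed by oral gavage at 60 mg/kg/day or given normal saline (10 mL/kg) once daily for ten days. Killed on day 11 and tumors weighed. Inhibition rate = (Wcontrol − Wtreated)/Wcontrol × 100%.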

SGC-7901 [7] = assay: Induction of cell cycle arrest in human SGC-7901 cells assessed as accumulation in G2 phase at 1 uM incubated for 48 hrs by PI staining based flow cytometry analysis (reference value: 24.6%); type: functional
SGC-7901 [8] = assay: Induction of apoptosis in human SGC-7901 cells assessed as late apoptotic cells at 2 uM incubated for 48 hrs by Annexin V-FITC/propidium iodide staining based flow cytometry (reference value: 1.11%); type: functional; method in brief: as §2
SGC-7901 [9] = assay: Induction of mitochondrial membrane potential loss in human SGC-7901 cells assessed as increase in green fluorescence intensity at 1 to 4 uM incubated for 48 hrs by JC-1 staining based flow cytometry; type: functional, cell-based; conditions: dose 1-4 µM
Method in brief: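 Gastric cancer cells seeded at 2 × 10⁵ per well and treated 48 h at […]. Cells were detached with 0.5% trypsin, stained with JC-1 for 0.5 h at 37 °C, 5% CO₂ in the dark, washed twice in JC-1 buffer, and analysed by flow cytometry. Read-out was red aggregate versus green monomer fluorescence. At least 3 runs.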

SGC-7901 [10] = assay: Induction of apoptosis in human SGC-7901 cells assessed as early apoptotic cells at 4 uM incubated for 48 hrs by Annexin V-FITC/propidium iodide staining based flow cytometry (reference value: 2.12%); type: functional; method in brief: as §2
SGC-7901 [11] = assay: Induction of apoptosis in human SGC-7901 cells assessed as early apoptotic cells at 1 uM incubated for 48 hrs by Annexin V-FITC/propidium iodide staining based flow cytometry (reference value: 2.12%); type: functional; method in brief: as §2
SGC-7901 [12] = assay: Induction of cell cycle arrest in human SGC-7901 cells assessed as accumulation in S phase at 4 uM incubated for 48 hrs by PI staining based flow cytometry analysis (reference value: 37.4%); type: functional
[13] = Toxicity in Kunming mouse allografted with mouse S180 cells assessed as body weight at 60 mg/kg, po administered once daily for consecutive 10 days (reference value: 19.38 to 19.99g); type: organism-based, CCRF S-180; conditions: in vivo, 240 h, time 10 day; method in brief: as §3
SGC-7901 [14] = assay: Induction of apoptosis in human SGC-7901 cells assessed as viable cells at 1 uM incubated for 48 hrs by Annexin V-FITC/propidium iodide staining based flow cytometry (reference value: 96.7%); type: functional; conditions: read-out: Activity; method in brief: as §2
HepG2 [15] = assay: Antitumor activity against human HepG2 cells xenografted in Kunming mouse assessed as tumor growth inhibition at 60 mg/kg, po administered once daily for consecutive 10 days; type: functional; conditions: HepG2, 240 h, time 10 day, read-out: TGI; method in brief: as §3
SGC-7901 [16] = assay: Induction of apoptosis in human SGC-7901 cells assessed as viable cells at 4 uM incubated for 48 hrs by Annexin V-FITC/propidium iodide staining based flow cytometry (reference value: 96.7%); type: functional; conditions: read-out: Activity; method in brief: as §2
SGC-7901 [17] = assay: Induction of apoptosis in human SGC-7901 cells assessed as necrotic cells at 2 uM incubated for 48 hrs by Annexin V-FITC/propidium iodide staining based flow cytometry (reference value: 0.067%); type: functional; method in brief: as §2
SGC-7901 [18] = assay: Induction of cell cycle arrest in human SGC-7901 cells assessed as accumulation in S phase at 2 uM incubated for 48 hrs by PI staining based flow cytometry analysis (reference value: 37.4%); type: functional
SGC-7901 [19] = assay: Induction of cell cycle arrest in human SGC-7901 cells assessed as accumulation in G1 phase at 2 uM incubated for 48 hrs by PI staining based flow cytometry analysis (reference value: 38.1%); type: functional
SGC-7901 [20] = assay: Induction of cell cycle arrest in human SGC-7901 cells assessed as accumulation in G1 phase at 1 uM incubated for 48 hrs by PI staining based flow cytometry analysis (reference value: 38.1%); type: functional
SGC-7901 [21] = assay: Induction of apoptosis in human SGC-7901 cells assessed as necrotic cells at 1 uM incubated for 48 hrs by Annexin V-FITC/propidium iodide staining based flow cytometry (reference value: 0.067%); type: functional; method in brief: as §2
SGC-7901 [22] = assay: Induction of cell cycle arrest in human SGC-7901 cells assessed as accumulation in G2 phase at 2 uM incubated for 48 hrs by PI staining based flow cytometry analysis (reference value: 24.6%); type: functional
CCRF S-180 [23] = assay: Antitumor activity against mouse S180 cells allografted in Kunming mouse assessed as reduction in tumor weight at 60 mg/kg, po administered once daily for consecutive 10 days (reference value: 2.02+/-0.19g); type: functional; conditions: time 10 day; method in brief: as §3
[24] = Toxicity in Kunming mouse xenografted with […] cells assessed as body weight at 60 mg/kg, po administered once daily for consecutive 10 days (reference value: 19.15 to 19.87g); type: organism-based; conditions: in vivo, 240 h, time 10 day; method in brief: as §3
SGC-7901 [25] = assay: Induction of cell cycle arrest in human SGC-7901 cells assessed as accumulation in G1 phase at 4 uM incubated for 48 hrs by PI staining based flow cytometry analysis (reference value: 38.1%); type: functional
SGC-7901 [26] = assay: Induction of apoptosis in human SGC-7901 cells assessed as late apoptotic cells at 1 uM incubated for 48 hrs by Annexin V-FITC/propidium iodide staining based flow cytometry (reference value: 1.11%); type: functional; method in brief: as §2
HepG2 [27] = assay: Antitumor activity against human HepG2 cells xenografted in Kunming mouse assessed as reduction in tumor weight at 60 mg/kg, po administered once daily for consecutive 10 days (reference value: 2.01+/-0.09g); type: functional; conditions: time 10 day; method in brief: as §3
SGC-7901 [28] = assay: Induction of apoptosis in human SGC-7901 cells assessed as necrotic cells at 4 uM incubated for 48 hrs by Annexin V-FITC/propidium iodide staining based flow cytometry (reference value: 0.067%); type: functional; method in brief: as §2
SGC-7901 [29] = assay: Induction of apoptosis in human SGC-7901 cells assessed as viable cells at 2 uM incubated for 48 hrs by Annexin V-FITC/propidium iodide staining based flow cytometry (reference value: 96.7%); type: functional; conditions: read-out: Activity; method in brief: as §2
SGC-7901 [30] = assay: Induction of cell cycle arrest in human SGC-7901 cells assessed as accumulation in G2 phase at 4 uM incubated for 48 hrs by PI staining based flow cytometry analysis (reference value: 24.6%); type: functional
SGC-7901 [31] = assay: Induction of apoptosis in human SGC-7901 cells assessed as late apoptotic cells at 4 uM incubated for 48 hrs by Annexin V-FITC/propidium iodide staining based flow cytometry (reference value: 1.11%); type: functional; method in brief: as §2
SGC-7901 [32] = assay: Induction of cell cycle arrest in human SGC-7901 cells assessed as accumulation in S phase at 1 uM incubated for 48 hrs by PI staining based flow cytometry analysis (reference value: 37.4%); type: functional

T1 sequence (O14746 whole entry): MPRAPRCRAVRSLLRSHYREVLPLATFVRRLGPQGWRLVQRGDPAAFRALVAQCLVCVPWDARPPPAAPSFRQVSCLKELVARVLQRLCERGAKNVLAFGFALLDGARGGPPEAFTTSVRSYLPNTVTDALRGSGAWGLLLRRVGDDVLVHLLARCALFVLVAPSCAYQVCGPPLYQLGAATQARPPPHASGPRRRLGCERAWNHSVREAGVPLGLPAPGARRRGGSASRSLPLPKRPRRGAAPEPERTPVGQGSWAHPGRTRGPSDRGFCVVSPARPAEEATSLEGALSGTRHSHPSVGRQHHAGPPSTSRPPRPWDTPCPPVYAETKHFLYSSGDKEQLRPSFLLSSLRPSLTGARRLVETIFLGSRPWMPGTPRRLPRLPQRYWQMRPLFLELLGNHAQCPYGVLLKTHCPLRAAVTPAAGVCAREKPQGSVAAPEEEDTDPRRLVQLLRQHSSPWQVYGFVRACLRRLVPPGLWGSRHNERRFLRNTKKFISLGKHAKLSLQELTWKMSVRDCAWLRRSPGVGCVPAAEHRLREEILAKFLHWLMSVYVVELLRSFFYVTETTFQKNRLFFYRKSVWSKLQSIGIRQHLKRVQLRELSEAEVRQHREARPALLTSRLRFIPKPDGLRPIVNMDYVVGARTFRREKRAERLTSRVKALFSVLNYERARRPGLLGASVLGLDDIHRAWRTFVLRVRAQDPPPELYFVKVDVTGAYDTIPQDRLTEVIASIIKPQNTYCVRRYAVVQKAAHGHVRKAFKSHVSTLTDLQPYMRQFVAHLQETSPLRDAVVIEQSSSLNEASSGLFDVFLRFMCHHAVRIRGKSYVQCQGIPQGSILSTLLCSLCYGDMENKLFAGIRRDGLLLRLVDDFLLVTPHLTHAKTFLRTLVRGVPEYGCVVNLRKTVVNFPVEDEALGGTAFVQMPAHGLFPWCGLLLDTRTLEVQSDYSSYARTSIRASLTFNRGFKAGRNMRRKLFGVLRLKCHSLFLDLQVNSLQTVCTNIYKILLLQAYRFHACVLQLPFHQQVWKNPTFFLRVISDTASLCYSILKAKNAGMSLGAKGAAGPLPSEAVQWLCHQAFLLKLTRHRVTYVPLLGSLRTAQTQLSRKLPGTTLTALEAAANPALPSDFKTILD

COc1ccc(C(=O)c2ccc([N+](=O)[O-])cc2)cc1OC(=O)CCC(=O)OC[C@@H]1C=C[C@H](n2cc(C)c(=O)[nH]c2=O)O1
pIC50 [1]: 4.54 | pIC50 (SMMC-7721): 4.52 | pIC50 (HeLa): 4.68 | pIC50 (HepG2 [2]): 4.62 | pIC50 (SGC-7901 [3]): 4.99

COc1ccc(C(=O)c2ccccc2OC)cc1OCC(=O)OC[C@@H]1C=C[C@H](n2cc(C)c(=O)[nH]c2=O)O1
pIC50 (SMMC-7721): 4.49 | pIC50 (HeLa): 4.52

COc1ccc(C(=O)c2cc(OC)c(OC)c(OC)c2)cc1OCC(=O)OC[C@@H]1C=C[C@H](n2cc(C)c(=O)[nH]c2=O)O1
pIC50 (SMMC-7721): 4.67 | pIC50 (HeLa): 4.89 | pIC50 (HepG2 [2]): 4.83 | pIC50 (SGC-7901 [3]): 4.63

COc1ccc(C(=O)c2cccc(Cl)c2)cc1OC(=O)CCC(=O)OC[C@@H]1C=C[C@H](n2cc(C)c(=O)[nH]c2=O)O1
pIC50 (SMMC-7721): 5.49 | pIC50 (HeLa): 5.19 | pIC50 (HepG2 [2]): 4.96 | pIC50 (SGC-7901 [3]): 5.38

COc1ccc(C(=O)c2cc(Br)ccc2Cl)cc1OCC(=O)OC[C@@H]1C=C[C@H](n2cc(C)c(=O)[nH]c2=O)O1
inhibition [4]: inactive

COc1ccc(C(=O)c2ccccc2Cl)cc1OCC(=O)OC[C@@H]1C=C[C@H](n2cc(C)c(=O)[nH]c2=O)O1
pIC50 (SMMC-7721): 4.39 | pIC50 (HeLa): 4.34

COc1cccc(C(=O)c2ccc(OC)c(OC(=O)CCC(=O)OC[C@@H]3C=C[C@H](n4cc(C)c(=O)[nH]c4=O)O3)c2)c1
pIC50 [1]: 5.15 | Activity (SGC-7901 [5]): 18.3% | inhibition in vivo at 60 mg/kg (CCRF S-180 [6]): 40.6% | Activity (SGC-7901 [7]): 30% | Activity (SGC-7901 [8]): 19.7% | Activity (SGC-7901 [9]): Active | Activity (SGC-7901 [10]): 26.4% | pIC50 (SMMC-7721): 6.09 | Activity (SGC-7901 [11]): 7.34% | Activity (SGC-7901 [12]): 23.2% | Activity [13]: 24.25 g | viability at 1 µM (SGC-7901 [14]): 86.6% | inhibition in vivo at 60 mg/kg (HepG2 [15]): 48.5% | pIC50 (HeLa): 5.80 | viability at 4 µM (SGC-7901 [16]): 40.2% | Activity (SGC-7901 [17]): 0.282% | Activity (SGC-7901 [18]): 28.9% | pIC50 (HepG2 [2]): 5.50 | Activity (SGC-7901 [19]): 28.5% | pIC50 (SGC-7901 [3]): 6.11 | Activity (SGC-7901 [20]): 32.9% | Activity (SGC-7901 [21]): 0.07% | Activity (SGC-7901 [22]): 42.6% | Activity (CCRF S-180 [23]): 1.2 g | Activity [24]: 26.34 g | Activity (SGC-7901 [25]): 15.8% | Activity (SGC-7901 [26]): 5.96% | Activity (HepG2 [27]): 1.04 g | Activity (SGC-7901 [28]): 0.3% | viability at 2 µM (SGC-7901 [29]): 61.8% | Activity (SGC-7901 [30]): 60.9% | Activity (SGC-7901 [31]): 33.2% | Activity (SGC-7901 [32]): 37.1%
